{"data": "Measured values of several laboratories", "target": "Dual specificity protein kinase TTK (TTK, Homo sapiens, UniProt P33981)", "Sequence (P33981 1-857, as in one of the studies)": "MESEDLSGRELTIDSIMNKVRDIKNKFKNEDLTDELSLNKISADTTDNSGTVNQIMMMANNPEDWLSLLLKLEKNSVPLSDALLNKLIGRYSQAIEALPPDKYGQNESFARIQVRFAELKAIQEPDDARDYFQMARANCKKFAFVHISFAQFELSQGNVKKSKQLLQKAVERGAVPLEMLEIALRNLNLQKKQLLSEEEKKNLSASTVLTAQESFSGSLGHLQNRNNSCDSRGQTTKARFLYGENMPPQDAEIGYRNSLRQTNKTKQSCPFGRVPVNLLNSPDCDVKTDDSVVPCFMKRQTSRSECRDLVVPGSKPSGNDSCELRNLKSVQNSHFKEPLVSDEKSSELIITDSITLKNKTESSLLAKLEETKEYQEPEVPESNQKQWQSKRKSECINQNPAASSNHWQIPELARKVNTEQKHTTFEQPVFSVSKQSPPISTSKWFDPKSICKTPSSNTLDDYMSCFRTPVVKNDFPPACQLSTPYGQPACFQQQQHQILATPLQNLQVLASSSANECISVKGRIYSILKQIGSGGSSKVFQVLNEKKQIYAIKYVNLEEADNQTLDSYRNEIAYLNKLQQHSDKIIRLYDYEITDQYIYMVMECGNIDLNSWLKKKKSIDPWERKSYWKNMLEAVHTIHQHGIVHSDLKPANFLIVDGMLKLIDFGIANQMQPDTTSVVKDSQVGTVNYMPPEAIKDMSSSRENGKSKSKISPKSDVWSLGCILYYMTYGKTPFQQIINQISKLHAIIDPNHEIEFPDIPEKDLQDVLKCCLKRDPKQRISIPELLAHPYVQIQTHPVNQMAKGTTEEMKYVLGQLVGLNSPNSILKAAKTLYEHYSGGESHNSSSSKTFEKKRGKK", "note": "Lines come from different studies, so protocols differ."}
{"SMILES": "Nc1ncc2c(n1)-c1c([nH]c3ccc(C#CC4CC4)cc13)CCCC2", "test": "binding, competition with immobilised ligand", "conditions": "1 µM", "remaining binding [%]": 100}
{"SMILES": "CNC(=O)[C@@H]1CC[C@@H](n2c(-c3ccc4cnccc4c3)nc3ccc(C(=O)NCc4cccc(C(N)=O)c4)cc32)C1", "test": "binding, competition with immobilised ligand", "conditions": "1 µM", "remaining binding [%]": 100}
{"SMILES": "FC(F)(F)Oc1cccc(-c2cnc3ccc(-c4ccncc4)nn23)c1", "test": "binding, competition with immobilised ligand", "conditions": "5 µM", "remaining binding [%]": 53}
{"SMILES": "CO[C@@H](C)c1c(Nc2ccc([C@@H](N(C)C(=O)C3CCS(=O)(=O)CC3)C(F)(F)F)cc2)cnc2cc(Cl)nn12", "test": "cell-free assay, competition with immobilised ligand", "conditions": "1 µM", "remaining binding [%]": 100}
{"SMILES": "c1cnn2ncc(-c3ccnc(N4CCC45COC5)n3)c2c1", "test": "binding", "conditions": "1 µM", "remaining binding [%]": 61}
{"SMILES": "O=C(c1ccc(Nc2nccc(-c3cc4ccccc4s3)n2)cc1)N1CCC(N2CCCC2)CC1", "test": "binding, competition with immobilised ligand", "conditions": "1 µM", "remaining binding [%]": 57}
{"SMILES": "COc1ccc2c(c1)O[C@H](c1ccc(OC)c(OC)c1)C[C@@H]2NC(=O)C1(c2ccc3c(c2)OC(F)(F)O3)CC1", "test": "cell-free assay, competition with immobilised ligand", "conditions": "1 µM", "remaining binding [%]": 100}
{"SMILES": "CN(C)c1nccc(-c2cnn3ncccc23)n1", "test": "binding", "conditions": "1 µM", "remaining binding [%]": 100}
{"SMILES": "O=C(NCCCN1CCOCC1)c1ccc(Nc2ncc(Cl)c(-c3ccc(Cl)s3)n2)cc1", "test": "binding, competition with immobilised ligand", "conditions": "1 µM", "remaining binding [%]": 58}
{"SMILES": "CCOC(=O)c1cc2cc(-c3cc(C(=O)NCc4ccc(C(=O)O)cc4)nn3C)ccc2[nH]1", "test": "cell-free assay, competition with immobilised ligand", "conditions": "0.1 µM", "remaining binding [%]": 93}
{"SMILES": "C[C@H]1CCN(c2nccc(-c3cnn4ncccc34)n2)C1", "test": "binding", "conditions": "1 µM", "remaining binding [%]": 34}
{"SMILES": "O=C(NCCCN1CCOCC1)c1ccc(Nc2nccc(-c3cc4ccccc4s3)n2)cc1", "test": "binding, competition with immobilised ligand", "conditions": "1 µM", "remaining binding [%]": 72}
{"SMILES": "Cc1cnn2ncc(-c3ccnc(N(C)C)n3)c2c1", "test": "binding", "conditions": "1 µM", "remaining binding [%]": 100}
{"SMILES": "C=CC(=O)N1CCC(C(=O)NCC(=O)N2CCN(c3nc(-c4cnc(N)nc4C(F)F)nc(N4CCOCC4)n3)CC2)CC1", "test": "binding, competition with immobilised ligand", "conditions": "1 µM", "remaining binding [%]": 92}
{"SMILES": "N[C@@H]1CCN(c2nccc(-c3cnn4ncccc34)n2)C1", "test": "binding", "conditions": "1 µM", "remaining binding [%]": 100}
{"SMILES": "CC1=C(C#N)C(c2ccc3c(c2)c(NC(=O)c2ccccc2C)nn3C)C(C#N)=C(C)N1", "test": "cell-free assay, competition with immobilised ligand", "conditions": "1 µM", "remaining binding [%]": 82}
{"SMILES": "CN(CCCC(F)(F)F)c1nccc(-c2cnn3ncccc23)n1", "test": "binding", "conditions": "1 µM", "remaining binding [%]": 64}
{"SMILES": "NS(=O)(=O)c1cc(NC(=O)Cc2ccccc2)ccc1Oc1cccc(Cl)c1", "test": "cell-free assay, competition with immobilised ligand", "conditions": "1 µM", "remaining binding [%]": 91}
{"SMILES": "CCN1CCN(Cc2ccc(C(=O)Nc3ccc(C)c(Oc4ccc5c(c4)CC(=O)N5)c3)cc2C(F)(F)F)CC1", "test": "binding, competition with immobilised ligand", "conditions": "1 µM", "remaining binding [%]": 100}
{"SMILES": "CSc1cccnc1N1CCN(Cc2nc3ccccc3[nH]2)CC1", "test": "cell-free assay, competition with immobilised ligand", "conditions": "1 µM", "remaining binding [%]": 98}
{"SMILES": "O=C(NCC1CCOCC1)c1n[nH]cc1NC(=O)c1c(F)cccc1F", "test": "binding, competition with immobilised ligand", "conditions": "1 µM", "remaining binding [%]": 84}
